Source: PubChem
RORA act: activators of human nuclear receptor RORA | activation, % at 10 µM | P35398 | AID 560 | 65,000 compounds, 1.5% hits | CHO-K1 Gal4-RORA LBD luciferase reporter, luminescence; percent increase over mock-subtracted basal signal;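 active means activation above the mean of all tested compounds plus 3 SD, cut at about 49% in these data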;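 further: 0% = DMSO-treated RORA cells and 100% = added signal equal to DMSO minus mock-transfected cells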
Target sequence (P35398 whole entry, looked up, the tested form may be a part): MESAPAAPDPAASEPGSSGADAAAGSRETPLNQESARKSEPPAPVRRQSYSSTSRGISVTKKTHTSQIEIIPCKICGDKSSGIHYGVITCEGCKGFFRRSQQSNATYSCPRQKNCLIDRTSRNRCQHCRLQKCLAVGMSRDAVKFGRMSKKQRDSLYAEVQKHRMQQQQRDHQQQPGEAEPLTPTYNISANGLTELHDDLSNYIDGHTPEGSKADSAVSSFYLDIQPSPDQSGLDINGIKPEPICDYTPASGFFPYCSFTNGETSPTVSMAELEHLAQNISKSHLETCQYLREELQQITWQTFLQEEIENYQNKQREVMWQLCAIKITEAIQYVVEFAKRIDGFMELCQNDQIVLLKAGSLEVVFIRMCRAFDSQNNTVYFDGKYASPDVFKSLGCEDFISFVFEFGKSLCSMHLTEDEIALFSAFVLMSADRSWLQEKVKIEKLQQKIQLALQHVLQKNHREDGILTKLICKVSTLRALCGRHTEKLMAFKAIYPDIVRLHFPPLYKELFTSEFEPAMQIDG
ERa SRC1 pot: enhances coactivator binding to human estrogen receptor alpha; coactivator binding (% of control), % at 25.6 µM; 86,000 compounds, 1.3% hits; P03372; TR-FRET ERalpha-LBD/SRC-Cy5 coactivator binding, 2 h; 100 = basal binding, no effect; AID 639; in the data active means activity above about 200%;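 further: binding measured in presence of low estradiol as agonist stimulus; 0% = peptide alone without receptor and 100% = receptor with peptide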
PTK2B oligo ant: Pyk2 (human) oligomerization antagonism; Q14289; z-score (the deposit names both 25 µM and 10 µM); Q293 cells, Pyk2 FERM NanoBiT luminescence; active compounds read low; 99,000 compounds, 0.83% hits; AID 1347419;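 active means Z-score of -3 or lower, scaled per plate to the spread of control and sample wells; inactive means z-score above -3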;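 further: negative z-score means lost luminescence so less FERM oligomerization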
SF-1 act: activators of human nuclear receptor SF-1; CHO-K1 Gal4-SF-1 LBD luciferase reporter; % increase over DMSO SF-1-specific signal; Q13285; 65,000 compounds, 1.9% hits; activation, % at 10 µM; AID 522;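 active means activation above the mean activation of all tested compounds plus 3 SD, cut at about 50% in these data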
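Assay system: CHO-K1 cells co-transfected with Gal4 DBD–human SF-1 LBD, 5xGal4 luciferase reporter / Input: 4,000 cells per well / Incubation: 20 h compound exposure at 37 °C after 1 h cell settling / Detection: SteadyLite luciferase luminescence / Control set: DMSO negative control and −SF1 background wells / Replication: one test per compound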
ERb SRC1 inh: blocks coactivator binding to human estrogen receptor beta. Q92731. TR-FRET ER-beta LBD / SRC1-Cy5 peptide binding; receptor agonist-loaded with 1 µM estradiol. inhibition, % at 25.6 µM. 86,000 compounds, 1.3% hits;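 active means compounds whose percent inhibition of the receptor-coactivator binding signal exceeds about 50% in the single-dose screen, limit read from the data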;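 further: 0% = receptor plus peptide wells without compound and 100% = peptide-only wells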
ERa SRC1 inh: blocks coactivator binding to human estrogen receptor alpha; P03372; TR-FRET ER-alpha LBD / SRC-1 peptide, estradiol-bound; inhibition, % at 25.6 µM; 86,000 compounds, 1.7% hits; AID 629; in the data active means inhibition above about 50%;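 further: 0% = receptor plus peptide control and 100% = peptide only without receptor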
Active calls of the source: *; x = no result given; [ ] = remark or other dose. An excerpt weighted towards active compounds, which were near 4.8% of everything screened.

SMILES | RORA act | ERa SRC1 pot | PTK2B oligo ant | SF-1 act | ERb SRC1 inh | ERa SRC1 inh
CCOc1ccc(Nc2oc(-c3ccc(Cl)cc3)nc2C#N)cc1 | x | 96.0 | -0.23 | x | -11.9 | 0.0
Cc1oc(CC(C)C)cc1C(=O)Nc1cccc2ccccc12 | x | 95.6 | -1.32 | x | -3.7 | 8.9
O=C(COC(=O)c1ccccc1Nc1ccccc1)NCc1ccco1 | 19.2 | 102.9 | -0.78 | -8.0 | -1.8 | -9.0
CC(Sc1nc2ccccc2[nH]1)C(=O)O (configuration not stated) | x | 92.0 | 0.78 | x | -9.0 | -1.4
Cc1ccc(S(=O)(=O)NC(=O)COc2ccccc2C(N)=O)cc1 | -3.2 | 114.2 | 0.96 | -5.5 | -5.6 | -4.7
O=C(CSc1nc2ccccc2c2nc3ccccc3n12)NCc1ccco1 | 0.0 | 91.9 | -1.23 | -12.1 | 47.8 | 73.5*[fluorescence artefact?]
Cc1ccc(C)c(C(C)NC(=O)C2C3CCC(O3)C2C(=O)O)c1 (configuration not stated) | -8.2 | 109.2 | x | -30.5 | -1.4 | 0.5
CCNC(=O)c1c(O)c2ccccc2[nH]c1=O | -2.8 | 136.1 | -0.07 | 16.1 | 4.1 | 4.3
COCCNc1oc(-c2ccc(C)cc2)nc1C#N | 48.4 | 95.8 | 0.64 | 60.6* | -7.0 | -12.2
NC1=CC(=O)c2cccc3cccc1c23 | -19.7 | 58.8 | x | -18.9 | 75.9*[fluorescence artefact?] | 85.8*[fluorescence artefact?]
O=C(Nc1nnc(C2CC2)s1)c1cc(-c2ccccc2)nn1-c1ccccc1 | 2.3 | 117.7 | -3.18* | -3.0 | -2.6 | -5.7
Cc1cc(C)n2nc(SCc3cc(=O)oc4cc(O)ccc34)nc2n1 | x | 98.7 | x | x | 61.7*[fluorescence artefact?] | 57.9*
O=c1c2c([nH]c3ccc(Br)cc13)CCCC2 | 9.3 | 82.5 | -1.11 | -9.0 | 5.8 | 7.8
COc1ccc2cc3cc(C(=O)Nc4cc(OC)c(OC)c(OC)c4)oc3nc2c1 | x | 143.6 | -1.73 | x | 2.4 | 0.5
Cc1c(O)ccc2c3c(c(=O)oc12)CCCC3 | -8.2 | 111.0 | 0.67 | -9.5 | -2.2 | -7.5
CC(=O)c1c(C)[nH]c(C(=O)COC(=O)CN(C)S(=O)(=O)c2ccc(Cl)cc2)c1C | x | 96.5 | 0.13 | x | 7.5 | 3.5
COC(=O)c1cc(S(=O)(=O)N2CCOCC2)ccc1Sc1ccccc1N | 13.0 | x | -0.86 | 11.6 | x | x
CCOC(=O)c1cnc(SCC(=O)Nc2nnc(CC)s2)nc1N | -7.6 | 235.2* | 0.25 | -5.4 | 1.0 | -8.1
CCOc1ccccc1C(=O)Nc1cc(Cl)ccc1O | 10.6 | 105.1 | -3.67* | -10.9 | 0.2 | -0.8
COc1ccccc1OCc1nc2ccccc2[nH]1 | 53.5* | 97.5 | 0.08 | 52.8* | 1.4 | -0.2
Cc1sc2ncnc(Oc3ccc(-n4ccnc4)cc3)c2c1C | -6.0 | 108.3 | -0.2 | -22.5 | 0.8 | -4.4
CC(C)(C)n1ncc2c(=O)n(CC(=O)NCc3ccccc3)cnc21 | 55.8* | 107.0 | -0.93 | 78.4* | 19.5 | 17.1
CCc1nn2c(=O)cc(CSc3nc4sc5c(c4c(=O)n3C)CCCC5)nc2s1 | -16.3 | 85.0 | x | 5.2 | 52.6*[fluorescence artefact?] | 37.5
O=C(C1CCN(S(=O)(=O)c2cccc3cccnc23)CC1)N1CCn2c1nc1ccccc12 | 7.6 | 115.3 | x | -0.8 | -0.8 | 0.0
CC(=NC1CCCCC1)C1=C(O)c2ccccc2C1=O | 88.1* | 98.8 | -1.1 | 23.7 | 2.5 | -2.6
SMILES | RORA act | ERa SRC1 pot | PTK2B oligo ant | SF-1 act | ERb SRC1 inh | ERa SRC1 inh
CC(=O)NC(c1cccc([N+](=O)[O-])c1)c1c(OC(C)=O)ccc2ccccc12 (configuration not stated) | x | 90.1 | -1.94 | x | -4.8 | -2.1
COc1cccc(NC(=O)c2nnn(CCc3ccccc3)c2N)c1 | 53.1* | 100.0 | x | 83.8* | 18.9 | 17.2
CN1CCN(c2ccc(S(=O)(=O)N3CCCCC3)cn2)CC1 | x | 95.6 | -3.89* | x | -5.6 | 3.3
O=C(c1ccco1)[C@@H]1[C@@H]2C(=O)N(c3ccc(F)cc3)C(=O)[C@@H]2C2c3ccccc3C=CN21 (some centres not stated) | -12.4 | 79.5 | x | -9.2 | 36.0 | 55.3*[fluorescence artefact?]
CN(CC(=O)Nc1sccc1C#N)Cc1ccccc1 | x | x | 0.69 | x | x | x
COc1ccnc(NCc2ccc(Cl)cc2)c1C#N | x | x | -3.56* | x | x | x
NC(=O)c1ccccc1N/C=C/C(=O)c1ccc(F)cc1 | x | 100.1 | -0.25 | x | 9.4 | -5.0
CCCSc1nnc(Cn2c(=O)sc3ccccc32)n1-c1ccccc1 | 2.2 | 125.9 | x | 4.3 | 86.4*[fluorescence artefact?] | -6.5
CC(=O)c1ccc(NC(=O)c2cn(-c3ccccc3)nc2-c2ccncc2)cc1 | x | x | -1.34 | x | x | x
COC(=O)c1cc2c(=O)n3ccccc3nc2n(Cc2cccnc2)c1=N | 0.6 | 105.0 | x | -11.6 | 6.1 | -8.8
O=S(=O)(/N=C(\Sc1ccc(Cl)cc1)c1ccccc1)c1ccccc1 | x | 27.4 | -0.09 | x | 55.2*[fluorescence artefact?] | 77.3*
CCc1nc(SCC(=O)Nc2nccs2)c2oc3ccccc3c2n1 | -0.8 | 138.0 | -0.91 | 10.9 | 42.4 | 56.2*[fluorescence artefact?]
COc1ccc(-c2c3c(=O)n(C)c(=O)n(C)c3cn2-c2cc(OC)ccc2OC)cc1 | -9.6 | 87.6 | -0.3 | -3.4 | 14.1 | 11.4
O=C1NC(c2ccccc2)=C(c2nc3ccccc3s2)C(c2ccccc2)N1 (configuration not stated) | x | x | -3.65* | x | x | x
CCCc1ccc(Oc2cn[nH]c2-c2ccc(O)c(C)c2O)cc1 | -0.6 | 99.8 | -3.52* | -5.3 | 4.6 | -8.3
O=C(NC1CCCCC1)C(c1ccc2ncccc2c1)N(Cc1ccc(F)cc1)C(=O)c1cccs1 (configuration not stated) | x | x | -3.87* | x | x | x
COc1cc(C2c3c(oc4ccc(Cl)cc4c3=O)C(=O)N2Cc2ccco2)cc(OC)c1OC (configuration not stated) | -14.4 | 22.9 | x | -13.5 | 44.2 | 56.1*
O=C(CSCc1c(F)cccc1Cl)NCc1cccnc1 | x | x | 0.17 | x | x | x
CCOc1ccc(NC(=O)c2cc3c(=O)n(C)c4ccccc4c3n2C)cc1 | x | 156.8 | x | x | 8.2 | 11.2
CCCc1nc2ccccc2c(C(=O)OCC(=O)NCc2ccco2)c1CC | x | 80.4 | -1 | x | -1.5 | -8.2
CCCCn1c(N2CCC(Cc3ccccc3)CC2)nc2c1c(=O)[nH]c(=O)n2C | 25.6 | 54.2 | -1.76 | 1.8 | 0.2 | 21.6
CCCc1nc2ccccc2c(C(=O)OCC(=O)Nc2cccc(S(=O)(=O)N3CCOCC3)c2)c1CC | x | 114.5 | -4.56* | x | 5.2 | 11.0
CC(C)(C)n1nnnc1C(c1cccs1)N(Cc1ccc(Cl)cc1)CC1CCCO1 (configuration not stated) | x | 102.9 | -1.64 | x | -11.4 | -3.6
Cc1ccc(CC2CC(=O)N(c3cc(C)on3)C2=O)cc1 (configuration not stated) | -10.1 | 201.3*[fluorescence artefact?] | x | -11.2 | -15.1 | -10.3
CSc1nnc2c3cc(F)ccc3n(Cc3ccccc3)c2n1 | -6.9 | 336.3* | -0.29 | -6.2 | 19.3 | 15.5
CSc1nc2c(c(-c3ccccc3)c1C#N)CCC2 | x | 104.2 | 0.32 | x | -13.4 | -4.7
